ChEMBL document CHEMBL2146402, “Cytotoxic lignans from fruits of Cleistanthus indochinensis: synthesis of cleistantoxin derivatives” (J Nat Prod, 2012)
Activity calls are given as the source filed them. No cut-off for these calls is given here.

Legend:
Type in all cases: functional, cell-based
KB [1] = experiment: Cytotoxicity against human KB cells at 100 ug/mL after 72 hrs by neutral red assay
KB [2] = experiment: Cytotoxicity against human KB cells after 72 hrs by neutral red assay
In short: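 KB human nasopharynx carcinoma cells grown in D-MEM with 10% fetal calf serum, 2 mM L-glutamine, penicillin G, streptomycin and gentamicin. Seeded at 3 × 10³ cells/mL and exposed to compounds (stocks in DMSO/H₂O 1:9) for 72 h at 37 °C in air/CO₂ 95:5. Living cells stained with neutral red, OD read at 540 nm. IC50 is the concentration reducing growth to 50% of control. Taxotere reference.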

HT-29 = experiment: Cytotoxicity against human HT-29 cells
MCF7 = experiment: Cytotoxicity against human MCF7 cells
[3] = Cytotoxicity against human MCF7/R cells; details: MCF7R

Row | Structure (SMILES) | Activity (KB [1]) | IC50 (KB [2]) | further results
1 | COc1c2c(cc3c1[C@H]1C(=O)OC[C@H]1[C@H](C(=O)NC1CCCC1)[C@@H]3c1ccc3c(c1)OCO3)OCO2 | inactive |  | 
2 | COc1c2c(cc3c1[C@@H](C#N)[C@H]1COC(=O)[C@@H]1[C@@H]3c1ccc3c(c1)OCO3)OCO2 |  | 1.2 mg/L | 
3 | COc1c2c(cc3c1[C@H]1C(=O)OC[C@H]1[C@H](C(=O)N(Cc1ccccc1)Cc1ccccc1)[C@@H]3c1ccc3c(c1)OCO3)OCO2 | inactive |  | 
4 | COc1c2c(cc3c1[C@H]1C(=O)OC[C@H]1[C@H](C(=O)n1ccnc1)[C@@H]3c1ccc3c(c1)OCO3)OCO2 | inactive |  | 
5 | COc1c2c(cc3c1[C@H]1C(=O)OC[C@H]1[C@H](C(=O)N1CCCCC1)[C@@H]3c1ccc3c(c1)OCO3)OCO2 |  | 42 mg/L | 
6 | COc1c2c(cc3c1[C@H]1C(=O)OC[C@H]1[C@H](C(=O)NCc1ccc(Cl)c(Cl)c1)[C@@H]3c1ccc3c(c1)OCO3)OCO2 | inactive |  | 
7 | COc1c2c(cc3c1[C@H]1C(=O)OC[C@H]1[C@H](C(=O)NCc1ccco1)[C@@H]3c1ccc3c(c1)OCO3)OCO2 | inactive |  | 
8 | COc1c2c(cc3c1[C@H]1C(=O)OC[C@H]1[C@H](C(=O)NC1CCCCCC1)[C@@H]3c1ccc3c(c1)OCO3)OCO2 |  | 26 mg/L | 
9 | COc1c2c(cc3c1[C@@H]1OC(=O)[C@H]([C@@H]3c3ccc4c(c3)OCO4)[C@@H]1CO)OCO2 [NEOCLEISTANTOXIN] |  | 1.4 µM | 
10 | COc1c2c(cc3c1[C@H]1C(=O)OC[C@H]1[C@H](C(=O)NCc1ccc(F)cc1)[C@@H]3c1ccc3c(c1)OCO3)OCO2 | inactive |  | 
11 | COc1c2c(cc3c1[C@H]1C(=O)OC[C@H]1[C@H](C(=O)O)[C@@H]3c1ccc3c(c1)OCO3)OCO2 | inactive |  | 
12 | COc1c2c(cc3c1[C@H](O)[C@H]1COC(=O)[C@@H]1[C@@H]3c1ccc3c(c1)OCO3)OCO2 [CLEISTANTOXIN] |  | 0.022 µM | IC50 (HT-29): 0.035 µM; IC50 (MCF7): 0.036 µM; IC50 [3]: 0.014 µM
